Active and inactive are the calls of the source. The rule behind the calls is not given here.

Series [1] has as its system Human immunodeficiency virus 1. Nature of the series: Antiviral activity against Human immunodeficiency virus 1 NL4-3 infected in human MT4 cells measured on day 3 post infection by Nano-Glo luciferase reporter gene assay. The settings on record: Human immunodeficiency virus 1, NL4-3, MT4, 72 h. It is filed as functional, organism-based. The essentials:
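HIV-1 NL4-3 Nanoluc-sec reporter virus at 50 TCID50/well infects MT4 cells (1 × 10⁵ cells/mL) in the presence of graded compound concentrations. On day 3 post-infection, supernatant is assayed for secreted NanoLuc luciferase.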
(In a reporter assay the amount or activity of a reporter protein is the signal.)

Another series concerns MT4. Description: Cytotoxicity against human MT4 cells after 3 days by CytoTox-Glo assay. Type of series: cell-based. To be noted: mt4, 72 h. The essentials: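 MT4 cells cultured for 3 days with various compound concentrations. Cytotoxicity is read by CytoTox-Glo following the manufacturer's protocol. CC50 = concentration causing 50% reduction of cell viability.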
Series [2] in a line: Selectivity index, ratio of CC50 for human MT4 cells to EC50 for Human immunodeficiency virus 1 NL4-3 infected in human MT4 cells. It is filed as toxicity, cell-based. The settings on record: read-out: Ratio CC50/EC50. The method in brief:
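SI = CC50/EC50. CC50 is from a 3-day CytoTox-Glo assay on MT4 cells. EC50 is from MT4 cells infected with 50 TCID50/well NL4-3 Nanoluc-sec and given graded compound, with supernatant luciferase read on day 3 as 50% reduction.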

In series [3] the test system is Human immunodeficiency virus 1. Nature of the series: Reactivation of latent HIV1 infected in human U1 cells assessed as increase in p24 production after 72 hrs by ELISA. To be noted: Human immunodeficiency virus 1, U1, 72 h. Type of series: functional, organism-based. The essentials:
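Latently infected U1 cells (2×10⁵ cells/mL) incubated with various compound concentrations at 37 °C for 72 h. Culture supernatant p24 is measured by ELISA. EC50 = concentration activating p24 production by 50%, fitted by non-linear regression.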
In general terms: ELISA stands for enzyme-linked immunosorbent assay.

The test system of series [4] is Human immunodeficiency virus 1. Nature of the series: Reactivation of latent HIV1 infected in human J-Lat A2 cells assessed as increase in GFP expression at 10 to 50 nM after 72 hrs by flow cytometric method. Type of series: functional, organism-based. The essentials:
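J-Lat (A2) cells (1×10⁶ cells/well) incubated with various concentrations of latency reversing agents at 37 °C for 72 h. GFP-expressing cells are quantified by flow cytometry.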

Series [5] relates to Human immunodeficiency virus 1. Description: Potency index, ratio AZT EC50 to test compound EC50 for Human immunodeficiency virus 1 NL4-3 infected in human MT4 cells. It is filed as functional.
Series [6] is described as follows: Cytotoxicity against human U937 cells after 3 days by CytoTox-Glo assay. It is filed as cell-based, U-937. The method in brief:
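U937 cytotoxicity is run by the same method as for MT4: 3-day culture with various compound concentrations, CytoTox-Glo read-out, and CC50 taken as 50% reduction of viability.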

Take `C/C=C(/C)C(=O)O[C@H]1C(C)=C[C@]23C(=O)[C@@H](C=C(C)[C@@H](O)[C@]12O)[C@H]1[C@@H](C[C@H]3C)C1(C)C`: it took 0.426 µM to reach a half-maximal effect in series [1] (EC50). In the series with MT4, the CC50 (usually the concentration giving 50% cytotoxicity) was above 9.7 µM. The selectivity ratio in series [2] is above 22.8.
Take `CC(=O)O[C@H]1C(C)=C[C@]23C(=O)[C@@H](C=C(C)[C@@H](OC(=O)c4ccccc4)[C@]12O)[C@H]1[C@@H](C[C@H]3C)C1(C)C`: the EC50 – broadly, the concentration giving half of the maximal effect – in series [1] came out at 0.367 µM. For the same compound, the CC50 in the series on MT4 is above 8.4 µM. Besides, in series [2], the selectivity ratio was above 23.
The matching figures for `CC(=O)OCC1=C[C@@H]2C(=O)[C@]3(C=C(C)[C@H](O)[C@@]3(O)[C@@H]1O)[C@H](C)C[C@@H]1[C@H]2C1(C)C`: 1.08 µM, above 10.3 µM and above 10.
The corresponding values for `CCCCCCCCCCCC(=O)O[C@@]12C[C@@H](C)[C@]34C=C(C)[C@H](OC(=O)C(C)C(C)C)[C@@]3(O)[C@H](O)C(CO)=C[C@H](C4=O)[C@@H]1C2(C)C` (some centres undefined) are 0.0008 µM, above 6.2 µM and above 7500.
The matching figures for `CC1=C[C@@H]2C(=O)[C@]3(C=C(C)[C@H](OC(=O)c4ccccc4)[C@@]3(O)[C@@H]1O)[C@H](C)C[C@@H]1[C@H]2C1(C)C`: 0.0305 µM, above 9.2 µM and above 302.
In series [1], `CC1=C[C@@H]2C(=O)[C@]3(C=C(C)[C@H](OC(=O)/C=C/c4ccccc4)[C@@]3(O)[C@@H]1O)[C@H](C)C[C@@H]1[C@H]2C1(C)C` came in with an EC50 of 0.188 µM. This compound also came in with a CC50 in the series with MT4 above 8.7 µM. Further, the selectivity ratio in series [2] was above 45.
`Cc1cn([C@H]2C[C@H](N=[N+]=[N-])[C@@H](CO)O2)c(=O)[nH]c1=O` [ZIDOVUDINE] yielded a CC50 in the series with MT4 above 0.4 µM.
Consider `CC1=C[C@@H]2C(=O)[C@]3(C=C(C)[C@H](O)[C@@]3(O)[C@@H]1OC(=O)c1ccc3ccccc3c1)[C@H](C)C[C@@H]1[C@H]2C1(C)C`, for which the EC50 in series [1] was 0.0155 µM. In the series on MT4, this compound yielded a CC50 above 8.2 µM. The selectivity ratio in series [2] is above 179.
On to `C/C=C(/C)C(=O)O[C@H]1C(C)=C[C@]23C(=O)[C@@H](C=C(CO)[C@@H](O)[C@]12O)[C@H]1[C@@H](C[C@H]3C)C1(C)C` [INGENOL MEBUTATE], for which the EC50 is 0.0045 µM in series [1] and 0.0042 µM in series [3]. The CC50 with MT4 is above 9.3 µM. Besides, the selectivity ratio in series [2] is above 2070. Also, the outcome in series [4] was Active.
As for `COc1ccc(C(=O)O[C@H]2C(C)=C[C@]34C(=O)[C@@H](C=C(C)[C@@H](O)[C@]23O)[C@H]2[C@@H](C[C@H]4C)C2(C)C)cc1`, the EC50 in series [1] stood at 0.134 µM. The compound also came in with a CC50 with MT4 above 8.6 µM. For the same compound, the selectivity ratio in series [2] was above 64.
The corresponding values for `C/C=C/C(=O)O[C@H]1C(C)=C[C@]23C(=O)[C@@H](C=C(C)[C@@H](O)[C@]12O)[C@H]1[C@@H](C[C@H]3C)C1(C)C` are 0.6 µM, above 10 µM and above 17.
The matching figures for `CC1=C[C@@H]2C(=O)[C@]3(C=C(C)[C@H](OC(=O)c4ccc5ccccc5c4)[C@@]3(O)[C@@H]1O)[C@H](C)C[C@@H]1[C@H]2C1(C)C`: 0.0151 µM, above 8.2 µM and above 543.
The corresponding values for `CCCCCCCC(=O)O[C@H]1C(C)=C[C@]23C(=O)[C@@H](C=C(C)[C@@H](O)[C@]12O)[C@H]1[C@@H](C[C@H]3C)C1(C)C` are 0.145 µM, above 8.7 µM and above 59.9.
Consider `CCCCCCCCCCCC(=O)O[C@@]12C[C@@H](C)[C@]34C=C(C)[C@H](O)[C@@]3(O)[C@H](O)C(CO)=C[C@H](C4=O)[C@@H]1C2(C)C`, for which, in series [1], it took 0.0337 µM to reach a half-maximal effect (EC50). Besides, the CC50 in the series with MT4 was above 9.2 µM. Moreover, in series [2], the selectivity ratio was above 273.
On to `CC1=C[C@]23C(=O)[C@@H](C=C(CO)[C@@H](O)[C@]2(O)[C@H]1O)[C@H]1[C@@H](C[C@H]3C)C1(C)C` [INGENOL], for which the EC50 in series [1] was above 11.5 µM. In addition, in the series on MT4, the CC50 is above 11.5 µM. Also, in series [2], the selectivity ratio was above 10.
`CC1=C[C@]23C(=O)[C@@H](C=C(CO)[C@@H](O)[C@]2(O)[C@H]1OC(=O)c1ccc2ccccc2c1)[C@H]1[C@@H](C[C@H]3C)C1(C)C`: the figures for the EC50 in series [1] and in series [3] were 0.0013 µM and 0.0024 µM, respectively. Further, the 50% cytotoxic concentration (CC50) with MT4 was above 8 µM. The selectivity ratio in series [2] is above 6150. Further, the “Ratio EC50” value in series [5] is reported as 10. The compound further displayed a CC50 at 72 h in series [6] above 20 µM. In series [4], the result was Active.
In turn, `CC1=C[C@@H]2C(=O)[C@]3(C=C(C)[C@H](O)[C@@]3(O)[C@@H]1O)[C@H](C)C[C@@H]1[C@H]2C1(C)C` showed an EC50 in series [1] above 12 µM. In the series on MT4, this compound returned a CC50 above 12 µM. Moreover, the selectivity ratio in series [2] was above 10.
`CC1=C[C@@H]2C(=O)[C@]3(C=C(C)[C@H](O)[C@@]3(O)[C@@H]1OC(=O)/C=C/c1ccccc1)[C@H](C)C[C@@H]1[C@H]2C1(C)C`: in series [1], the midpoint of the response, the EC50, lay at 0.396 µM. The compound further gave a CC50 with MT4 above 8.7 µM. For the same compound, in series [2], the selectivity ratio was above 22.
The matching figures for `CC1=C[C@@H]2C(=O)[C@]3(C=C(C)[C@H](O)[C@@]3(O)[C@@H]1OC(=O)c1ccccc1)[C@H](C)C[C@@H]1[C@H]2C1(C)C`: 0.0426 µM, above 9.2 µM and above 216.
In turn, `C/C=C(\C)C(=O)O[C@H]1C(C)=C[C@]23C(=O)[C@@H](C=C(C)[C@@H](O)[C@]12O)[C@H]1[C@@H](C[C@H]3C)C1(C)C` gave an EC50 in series [1] of 0.209 µM. Also, the selectivity ratio in series [2] was above 46.
`COc1ccc(C(=O)O[C@@H]2C(C)=C[C@@H]3C(=O)[C@]4(C=C(C)[C@H](O)[C@@]24O)[C@H](C)C[C@@H]2[C@H]3C2(C)C)cc1` gave an EC50 in series [1] of 0.433 µM. Moreover, the CC50 with MT4 is above 8.6 µM. Besides, the selectivity ratio in series [2] is above 20.
The matching figures for `C/C=C/C(=O)O[C@@H]1C(C)=C[C@@H]2C(=O)[C@]3(C=C(C)[C@H](O)[C@@]13O)[C@H](C)C[C@@H]1[C@H]2C1(C)C`: 0.63 µM, above 10 µM and above 16.

Source of the values: ChEMBL document CHEMBL4270568, “Identification, structural modification, and dichotomous effects on human immunodeficiency virus type 1 (HIV-1) replication of ingenane esters from Euphorbia kansui” (Eur J Med Chem, 2018).
